Data: paper PMC6993754 (Pharmacology Research & Perspectives, 2020)

B1: recombinant CYP2J2 (Homo sapiens) (protein)
chain: MLAAMGSLAAALWAVVHPRTLLLGTVAFLLAADFLKRRRPKNYPPGPWRLPFLGNFFLVDFEQSHLEVQLFVKKYGNLFSLELGDISAVLITGLPLIKEALIHMDQNFGNRPVTPMREHIFKKNGLIMSSGQAWKEQRRFTLTALRNFGLGKKSLEERIQEEAQHLTEAIKEENGQPFDPHFKINNAVSNIICSITFGERFEYQDSWFQQLLKLLDEVTYLEASKTCQLYNVFPWIMKFLPGPHQTLFSNWKKLKLFVSHMIDKHRKDWNPAETRDFIDAYLKEMSKHTGNPTSSFHEENLICSTLDLFFAGTETTSTTLRWALLYMALYPEIQEKVQAEIDRVIGQGQQPSTAARESMPYTNAVIHEVQRMGNIIPLNVPREVTVDTTLAGYHLPKGTMILTNLTALHRDPTEWATPDTFNPDHFLENGQFKKREAFMPFSIGKRACLGEQLARTELFIFFTSLMQKFTFRPPNNEKLSLKFRMGITISPVSHRLCAVPQV

Columns and labels:
[1] = Time‐dependent metabolism of STS‐135 in genotyped HLMs CYP3A5*1/*1; format: in vitro ADME; settings: human, genotyped CYP3A5*1/*1 human liver microsomes, pH 7.4
In short: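 CYP3A5-genotyped human liver microsomes (*1/*1 or *3/*3) incubated with test compound in 0.1 mol/L KPO₄, pH 7.4, with NADPH-regenerating system at 37°C. Sampled at 0, 10, 20, 30, 45, 60, 90 and 120 min, ethanol-stopped, centrifuged and analysed by UPLC-UV (300 nm) for parent depletion. Half-life determined directly by linear regression; triplicate reactions.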

CB2 receptor = settings: cited from earlier work
CB1 receptor = settings: cited from earlier work
recombinant CYP2J2 = target: T1, recombinant CYP2J2 (Homo sapiens, UniProt P51589)
T1 sequence (P51589 1-502): B1 chain

human hepatocytes = settings: oxidation, hydrolysis, and glucuronidation; cited from earlier work
[2] = tested on: human brain microsomes (HBMs); assay: Screening of STS‐135 oxidative metabolism with HBMs; format: in vitro ADME; settings: STS‐135 50 µmol/L
In short: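 Pooled 50-donor human brain microsomes with test compound (50 µmol/L, 2% DMSO) in 0.1 mol/L KPO₄, pH 7.4. Stopped with equal-volume ethanol, centrifuged; UPLC-UV at 300 nm for M21/M25. No-substrate, no-protein and no-NADPH controls; triplicate; nmol/mg protein/min.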

not read = substrate: O=C(NC12CC3CC(CC(C3)C1)C2)c1cn(CCCCCF)c2ccccc12; assay: not read; settings: 37.0 °C

| Molecule | half-life [1] [min] | Agonist activity at CB2 receptor (CB2 receptor) | Agonist activity at CB1 receptor (CB1 receptor) | K m, production of M25 (Figure 6 legend) (recombinant CYP2J2) | Number of metabolites formed (human hepatocytes) [metabolites] | Specific activity, formation of M21 [2] | Specific activity, formation of M25 [2] | Km (not read) [µM] | Vmax (not read) [pmol/min/mg protein] |
| --- | --- | --- | --- | --- | --- | --- | --- | --- | --- |
| O=C(NC12CC3CC(CC(C3)C1)C2)c1cn(CCCCCF)c2ccccc12 [STS‐135, N‐(adamantan‐1‐yl)‐1‐(5‐fluoropentyl)‐1H‐indole‐3‐carboxamide] | 21.1 | potent agonist | potent agonist | 11.2389 ± 1.733 | 29 | no detectable metabolites | no detectable metabolites |  |  |
| B1 |  |  |  |  |  |  |  | 11.2 ± 1.7 | 17.2 ± 0.5 |
